Data published in ChEMBL document CHEMBL1133331, “Guanylpiperidine peptidomimetics: potent and selective bis-cation inhibitors of factor Xa” (Bioorg Med Chem Lett, 2000).
pIC50, pKi: −log10 of the molar value.

How the values were obtained:
[1] = target: T1, Coagulation factor X (Homo sapiens, UniProt P00742); assay: In vitro inhibition of human Coagulation factor X.
[2] = target: T1, Coagulation factor X; assay: Concentration required for classical fast inhibition of cleavage of the chromogenic substrate by human enzyme Coagulation factor X in vitro
[3] = target: Plasminogen (Homo sapiens, UniProt P00747); assay: In vitro inhibition of human plasmin.
Chain of Plasminogen (P00747 97-580 limits assumed): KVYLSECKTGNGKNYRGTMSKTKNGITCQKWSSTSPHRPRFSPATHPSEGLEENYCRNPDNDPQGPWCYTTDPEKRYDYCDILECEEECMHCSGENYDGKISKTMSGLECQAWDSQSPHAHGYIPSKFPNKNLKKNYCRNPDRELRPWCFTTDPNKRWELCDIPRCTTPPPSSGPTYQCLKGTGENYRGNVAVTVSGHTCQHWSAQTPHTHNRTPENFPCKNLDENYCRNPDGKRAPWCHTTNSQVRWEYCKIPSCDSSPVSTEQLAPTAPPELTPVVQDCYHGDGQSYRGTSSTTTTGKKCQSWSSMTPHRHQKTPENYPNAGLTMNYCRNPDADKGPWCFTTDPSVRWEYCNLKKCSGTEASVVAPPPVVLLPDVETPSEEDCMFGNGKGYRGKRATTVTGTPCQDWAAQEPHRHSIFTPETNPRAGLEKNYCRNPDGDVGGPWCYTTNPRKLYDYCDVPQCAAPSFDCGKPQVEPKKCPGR
Chain of Plasminogen (P00747 581-810 limits assumed): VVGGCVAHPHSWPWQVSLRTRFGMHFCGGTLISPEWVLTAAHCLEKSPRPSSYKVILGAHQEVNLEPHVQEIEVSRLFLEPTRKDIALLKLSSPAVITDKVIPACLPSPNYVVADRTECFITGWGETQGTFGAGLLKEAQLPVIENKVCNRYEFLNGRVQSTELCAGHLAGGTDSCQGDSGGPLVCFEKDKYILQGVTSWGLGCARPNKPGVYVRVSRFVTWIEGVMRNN
In short: (§1)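 Purified human enzymes (plasmin, thrombin/factor IIa, trypsin) were each tested for inhibitor-dependent cleavage of a chromogenic substrate. IC50 is the concentration that blocks 50% of substrate cleavage.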

[4] = Concentration required to inhibit the activation of human prothrombin in a preformed complex of factor Xa, factor IIa and phospholipid in vitro; conditions: in the assay text read “factor Va” for “factor IIa”
In short: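 The assembled prothrombinase complex was assayed with its natural substrate, prothrombin, to measure inhibition of prothrombin activation. IC50 is the concentration giving 50% inhibition.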

[5] = target: Prothrombin (Homo sapiens, UniProt P00734); assay: In vitro inhibition of human thrombin.; in short: as §1
[6] = target: Serine protease 1 (Homo sapiens, UniProt P07477); assay: In vitro inhibition of human trypsin.; in short: as §1
Chain of Serine protease 1 (P07477 whole entry): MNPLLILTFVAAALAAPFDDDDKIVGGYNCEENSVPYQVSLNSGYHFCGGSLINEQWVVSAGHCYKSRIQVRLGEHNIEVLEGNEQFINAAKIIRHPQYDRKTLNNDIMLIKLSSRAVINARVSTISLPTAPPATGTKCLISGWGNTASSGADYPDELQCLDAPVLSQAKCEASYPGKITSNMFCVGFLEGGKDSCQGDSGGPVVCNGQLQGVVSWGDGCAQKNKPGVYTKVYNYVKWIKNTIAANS

[7] = Ratio of inhibitory concentration of prothrombinase to that of human factor Xa was determined
[8] = target: T1, Coagulation factor X; assay: Concentration required to inhibit the cleavage of the chromogenic substrate by human enzyme Coagulation factor X in vitro
[9] = target: T1, Coagulation factor X; assay: In vitro inhibitory activity against human Coagulation factor X

T1 sequence (P00742 41-179 limits assumed): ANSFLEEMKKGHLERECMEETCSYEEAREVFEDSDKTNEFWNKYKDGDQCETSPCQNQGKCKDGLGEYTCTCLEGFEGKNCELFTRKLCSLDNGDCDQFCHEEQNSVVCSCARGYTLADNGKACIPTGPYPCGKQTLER
T1 sequence (P00742 235-488 limits assumed): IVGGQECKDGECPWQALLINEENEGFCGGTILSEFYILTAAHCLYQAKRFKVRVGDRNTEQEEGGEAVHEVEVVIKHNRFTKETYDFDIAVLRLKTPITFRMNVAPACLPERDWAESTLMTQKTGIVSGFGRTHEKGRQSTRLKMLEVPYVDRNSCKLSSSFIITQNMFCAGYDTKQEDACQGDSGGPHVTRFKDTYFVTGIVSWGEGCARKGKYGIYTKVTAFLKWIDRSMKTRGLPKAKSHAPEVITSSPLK

| Structure (SMILES) | pIC50 [1] | pKi [2] | pIC50 [3] | pIC50 [4] | pIC50 [5] | pIC50 [6] | Ratio [7] | pIC50 [8] | pKi [9] |
| --- | --- | --- | --- | --- | --- | --- | --- | --- | --- |
| N=C(N)NCCC[C@@H](NC(=O)OCc1ccccc1)C(=O)NCC(=O)N[C@H]1CCCN(C(=N)N)C1O (single isomer, unassigned) [listing 1 of 2 here] | 7.46 | – | – | 8.10 | – | – | – | – | – |
| N=C(N)NCCC[C@@H](NC(=O)OCc1ccccc1)C(=O)NCC(=O)N[C@H]1CCCN(C(=N)N)C1O (single isomer, unassigned) [listing 2 of 2 here] | – | – | – | – | – | – | 0.23 | – | – |
| N=C(N)N1CCCC(C[C@@H](NS(=O)(=O)Cc2ccccc2)C(=O)NCC(=O)N[C@H]2CCCN(C(=N)N)C2O)C1 (stereo in doubt) [listing 1 of 2 here] | 9.04 | – | 6.14 | 8.48 | < 5.60 | 7.51 | – | – | – |
| N=C(N)NCCC[C@@H](NS(=O)(=O)Cc1ccccc1)C(=O)NCC(=O)N[C@H]1CCCN(C(=N)N)C1O (some centres undefined) | 9.05 | – | 5.92 | – | < 5.60 | 7.12 | – | – | – |
| N=C(N)N1CCC(C(NS(=O)(=O)Cc2ccccc2)C(=O)NCC(=O)N[C@H]2CCCN(C(=N)N)C2O)CC1 (some centres undefined) | 8.96 | – | 6.17 | – | < 5.60 | 7.60 | – | – | – |
| N=C(N)NCCC[C@@H](NC(=O)OCc1ccccc1)C(=O)NCC(=O)N[C@H]1CCCN(C(=N)N)C1O (stereo in doubt; 1) | 7.46 | – | < 5.60 | – | < 5.60 | 6.94 | – | – | – |
| N=C(N)NCCC[C@@H](NC(=O)OCc1ccccc1)C(=O)NCC(=O)N[C@H]1CCCN(C(=N)N)C1O (stereo in doubt) [listing 1 of 2 here] | 9.05 | – | – | 8.47 | – | – | – | – | – |
| COC(=O)N[C@H](CC1CCN(C(=N)N)CC1)C(=O)NCC(=O)N[C@H]1CCCN(C(=N)N)C1O (some centres undefined) | – | – | < 5.60 | – | < 5.60 | 6.39 | – | – | 7.64 |
| N=C(N)NCCC[C@@H](NC(=O)OCc1ccccc1)C(=O)NCC(=O)N[C@H]1CCCN(C(=N)N)C1O (stereo in doubt) [listing 2 of 2 here] | – | – | – | – | – | – | 3.8 | – | – |
| CCOC(=O)c1ccc(CCOC(=O)N[C@H](CC2CCN(C(=N)N)CC2)C(=O)NCC(=O)N[C@H]2CCCN(C(=N)N)C2O)cc1 (some centres undefined) | – | – | 5.84 | – | < 5.60 | 6.80 | – | – | 7.80 |

Continued, values first:

| pIC50 [1] | pKi [2] | pIC50 [3] | pIC50 [4] | pIC50 [5] | pIC50 [6] | Ratio [7] | pIC50 [8] | pKi [9] | Structure (SMILES) |
| --- | --- | --- | --- | --- | --- | --- | --- | --- | --- |
| 8.37 | 7.80 | 6.64 | 7.85 | < 5.60 | 6.68 | 0.9 | – | – | N=C(N)N1CCC(C[C@@H](NS(=O)(=O)Cc2cccc(C(=O)O)c2)C(=O)NCC(=O)N[C@H]2CCCN(C(=N)N)C2O)CC1 (some centres undefined) |
| 8.86 | – | 5.71 | – | 5.96 | 7.82 | – | – | – | COC(=O)c1ccccc1CS(=O)(=O)N[C@H](CC1CCCN(C(=N)N)C1)C(=O)NCC(=O)N[C@H]1CCCN(C(=N)N)C1O (stereo in doubt; form 1) |
| 8.24 | – | 5.60 | 7.92 | < 5.60 | 6.35 | 2.3 | 8.28 | – | N=C(N)N1CCC(C[C@@H](NS(=O)(=O)Cc2ccccc2C(=O)O)C(=O)NCC(=O)N[C@H]2CCCN(C(=N)N)C2O)CC1 (some centres undefined) |
| 8.92 | – | 6.04 | 8.38 | < 5.60 | 6.92 | – | – | – | N=C(N)N1CCCC(C[C@@H](NS(=O)(=O)Cc2ccccc2)C(=O)NCC(=O)N[C@H]2CCCN(C(=N)N)C2O)C1 (single isomer, unassigned) [listing 1 of 2 here] |
| 8.97 | – | 6.05 | – | < 5.60 | 6.91 | – | – | – | COC(=O)c1ccccc1CS(=O)(=O)N[C@H](CC1CCCN(C(=N)N)C1)C(=O)NCC(=O)N[C@H]1CCCN(C(=N)N)C1O (stereo in doubt; form 2) |
| – | – | – | – | – | – | 3.6 | – | – | N=C(N)N1CCCC(C[C@@H](NS(=O)(=O)Cc2ccccc2)C(=O)NCC(=O)N[C@H]2CCCN(C(=N)N)C2O)C1 (stereo in doubt) [listing 2 of 2 here] |
| – | – | – | – | – | – | 2 | – | – | N=C(N)N1CCCC(C[C@@H](NS(=O)(=O)Cc2ccccc2)C(=O)NCC(=O)N[C@H]2CCCN(C(=N)N)C2O)C1 (single isomer, unassigned) [listing 2 of 2 here] |
| 8.68 | – | 5.60 | – | < 5.60 | 6.62 | – | – | – | N=C(N)N1CCCC(C[C@@H](NS(=O)(=O)Cc2ccccc2C(=O)O)C(=O)NCC(=O)N[C@H]2CCCN(C(=N)N)C2O)C1 (single isomer, unassigned) |
| 8.66 | – | 6.41 | – | < 5.60 | 6.84 | – | – | – | COC(=O)c1cccc(CS(=O)(=O)N[C@H](CC2CCN(C(=N)N)CC2)C(=O)NCC(=O)N[C@H]2CCCN(C(=N)N)C2O)c1 (some centres undefined) |
| 9.08 | – | 6.06 | 8.51 | < 5.60 | 6.77 | 3.7 | – | – | N=C(N)N1CCC(C[C@@H](NS(=O)(=O)Cc2ccccc2)C(=O)NCC(=O)N[C@H]2CCCN(C(=N)N)C2O)CC1 (some centres undefined) |
| 8.59 | 7.64 | 6.06 | 7.16 | < 5.60 | 6.27 | 3 | – | – | N=C(N)N1CCC(C[C@@H](NS(=O)(=O)Cc2ccccc2-n2cnnn2)C(=O)NCC(=O)N[C@H]2CCCN(C(=N)N)C2O)CC1 (some centres undefined) |
| 8.38 | – | < 5.60 | – | 6.45 | 7.48 | – | – | – | N=C(N)N1CCCC(C[C@@H](NS(=O)(=O)Cc2ccccc2C(=O)O)C(=O)NCC(=O)N[C@H]2CCCN(C(=N)N)C2O)C1 (stereo in doubt) |
| 9.03 | – | 6.02 | – | < 5.60 | 6.83 | – | – | – | COC(=O)c1ccccc1CS(=O)(=O)N[C@H](CC1CCN(C(=N)N)CC1)C(=O)NCC(=O)N[C@H]1CCCN(C(=N)N)C1O (some centres undefined) |
